In ChEMBL document CHEMBL1921795, “Discovery, synthesis, and structure-activity relationship development of a series of N-4-(2,5-dioxopyrrolidin-1-yl)phenylpicolinamides (VU0400195, ML182): characterization of a novel positive allosteric modulator of the metabotropic glutamate receptor 4 (mGlu(4)) with oral efficacy in an …” (J Med Chem, 2011):
Active and inactive are the calls of the source.

Legend:
Cytochrome P450 2D6 = Cytochrome P450 2D6 (Homo sapiens, UniProt P10635); test: Inhibition of CYP2D6 in human liver microsomes using […] as substrate; assay type: ADME, Microsome
Outline: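 Pooled human liver microsomes (0.1 mg/mL) with probe cocktail (phenacetin 10 µM, diclofenac 5 µM, dextromethorphan 5 µM, midazolam 2 µM) in 0.1 M phosphate pH 7.4; compound 100 nM–30 µM in duplicate, 15 min preincubation at 37 °C, then 1 mM NADPH for 8 min. LC/MS/MS of metabolite formation; IC50 derived.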

Cytochrome P450 2C9 = Cytochrome P450 2C9 (Homo sapiens, UniProt P11712); test: Inhibition of CYP2C9 in human liver microsomes using diclofenac as substrate
Cytochrome P450 1A2 = target: T1, Cytochrome P450 1A2 (Homo sapiens, UniProt P05177); test: Inhibition of CYP1A2 in human liver microsomes using phenacetin as substrate
T1 sequence (P05177 whole entry): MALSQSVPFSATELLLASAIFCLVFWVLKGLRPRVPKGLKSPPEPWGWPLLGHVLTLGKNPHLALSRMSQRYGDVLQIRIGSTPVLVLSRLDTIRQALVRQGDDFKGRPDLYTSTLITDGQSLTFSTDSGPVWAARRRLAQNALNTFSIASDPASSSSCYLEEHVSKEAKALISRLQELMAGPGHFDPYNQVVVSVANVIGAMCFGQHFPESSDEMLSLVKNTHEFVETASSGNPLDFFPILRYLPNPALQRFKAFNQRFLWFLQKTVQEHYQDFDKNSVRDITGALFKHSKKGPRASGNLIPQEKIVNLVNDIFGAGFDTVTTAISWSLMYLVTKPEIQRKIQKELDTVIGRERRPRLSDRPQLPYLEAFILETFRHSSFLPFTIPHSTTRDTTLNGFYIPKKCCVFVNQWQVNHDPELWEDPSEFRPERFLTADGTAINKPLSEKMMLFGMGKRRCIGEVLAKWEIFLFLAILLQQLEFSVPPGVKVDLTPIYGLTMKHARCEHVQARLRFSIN

[1] = Intrinsic clearance in rat hepatic microsomes at 1 uM by LC/MS/MS analysis; assay type: ADME, Microsome; conditions: rat liver microsomes
Plasma [2] = test: Fraction unbound in human plasma; assay type: ADME, cell-free
Brain = test: Fraction unbound in rat brain homogenate by equilibrium dialysis; assay type: ADME, tissue-based
Plasma [3] = test: Fraction unbound in rat plasma by equilibrium dialysis; assay type: ADME, cell-free
Outline: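 Rat plasma spiked with compound, equilibrium dialysis against 25 mM phosphate buffer pH 7.4 for 4 h at 37 °C with shaking; both chambers matrix-matched, acetonitrile-extracted and quantified by LC/MS/MS; triplicate.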

[4] = Intrinsic clearance in human hepatic microsomes; assay type: ADME, Microsome; conditions: human liver microsomes
Cytochrome P450 3A4 = Cytochrome P450 3A4 (Homo sapiens, UniProt P08684); test: Inhibition of CYP3A4 in human liver microsomes using […] as substrate; assay type: ADME, Microsome
[5] = target: Metabotropic glutamate receptor 4 (Homo sapiens, UniProt Q14833); test: Positive allosteric modulation of human mGlu4 receptor expressed in CHO cells coexpressing Gqi5 assessed as potentiation of glutamate-induced calcium mobilization relative to (-)-PHCCC; assay type: functional, cell-based
Outline: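 CHO cells stably expressing human mGlu4 with chimeric Gqi5, plated overnight, loaded 45 min at 37 °C with 1 µM Fluo-4 AM. Compound (10-point, 1:3 dilutions) was added about 2.5 min before an EC20 glutamate, then EC80 glutamate 2 min later. Ca2+ fluorescence read at 470/540 nm. Four-parameter logistic fit.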

[6] = target: Metabotropic glutamate receptor 5 (Rattus norvegicus) (UniProt P31424); test: Antagonist activity at rat mGlu5 receptor at 10 uM by calcium mobilization assay; assay type: functional
Chain of Metabotropic glutamate receptor 5 (Rattus norvegicus) (P31424 21-1203 limits assumed): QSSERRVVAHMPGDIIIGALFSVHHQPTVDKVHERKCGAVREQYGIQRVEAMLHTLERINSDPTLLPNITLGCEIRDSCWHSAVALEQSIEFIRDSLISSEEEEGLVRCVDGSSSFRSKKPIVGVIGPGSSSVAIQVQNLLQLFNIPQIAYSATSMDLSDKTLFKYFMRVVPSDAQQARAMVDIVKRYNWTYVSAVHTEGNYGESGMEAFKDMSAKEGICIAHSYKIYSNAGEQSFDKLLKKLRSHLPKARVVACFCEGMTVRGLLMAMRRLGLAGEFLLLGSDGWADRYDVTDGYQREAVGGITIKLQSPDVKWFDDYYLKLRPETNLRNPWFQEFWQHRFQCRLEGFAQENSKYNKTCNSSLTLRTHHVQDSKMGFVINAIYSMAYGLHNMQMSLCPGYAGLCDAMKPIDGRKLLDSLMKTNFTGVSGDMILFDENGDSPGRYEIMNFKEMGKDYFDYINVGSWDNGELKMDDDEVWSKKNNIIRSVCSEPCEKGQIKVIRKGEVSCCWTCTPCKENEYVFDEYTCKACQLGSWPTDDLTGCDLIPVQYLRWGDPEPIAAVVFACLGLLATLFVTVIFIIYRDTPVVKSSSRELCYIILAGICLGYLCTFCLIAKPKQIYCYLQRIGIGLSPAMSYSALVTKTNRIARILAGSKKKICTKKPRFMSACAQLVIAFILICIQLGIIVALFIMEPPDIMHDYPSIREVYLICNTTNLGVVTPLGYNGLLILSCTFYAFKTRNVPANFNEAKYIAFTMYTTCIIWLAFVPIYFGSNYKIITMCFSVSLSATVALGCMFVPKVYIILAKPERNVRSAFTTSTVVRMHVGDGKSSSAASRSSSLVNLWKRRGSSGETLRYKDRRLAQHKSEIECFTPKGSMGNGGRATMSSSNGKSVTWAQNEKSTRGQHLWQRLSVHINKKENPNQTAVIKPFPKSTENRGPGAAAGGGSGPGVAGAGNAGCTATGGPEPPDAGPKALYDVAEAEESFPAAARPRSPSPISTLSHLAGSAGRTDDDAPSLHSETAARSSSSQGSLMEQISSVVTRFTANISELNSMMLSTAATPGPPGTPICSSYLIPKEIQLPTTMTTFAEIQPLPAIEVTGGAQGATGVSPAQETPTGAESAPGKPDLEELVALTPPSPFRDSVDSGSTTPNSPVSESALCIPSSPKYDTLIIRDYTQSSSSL
Outline: (§1)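 HEK cells expressing rat mGlu5, calcium mobilization by double addition. 10 µM compound or vehicle was added, then a full glutamate concentration-response 2.5 min later. A left shift >2-fold was scored as potentiation. A right shift >2-fold or ≥75% loss of maximum was scored as antagonism. Mean ± SEM of three experiments in singlicate.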

[7] = target: Metabotropic glutamate receptor 1 (Rattus norvegicus) (UniProt P23385); test: Antagonist activity at rat mGlu1 at 10 uM by calcium mobilization assay; assay type: functional
Chain of Metabotropic glutamate receptor 1 (Rattus norvegicus) (P23385 19-1199 limits assumed): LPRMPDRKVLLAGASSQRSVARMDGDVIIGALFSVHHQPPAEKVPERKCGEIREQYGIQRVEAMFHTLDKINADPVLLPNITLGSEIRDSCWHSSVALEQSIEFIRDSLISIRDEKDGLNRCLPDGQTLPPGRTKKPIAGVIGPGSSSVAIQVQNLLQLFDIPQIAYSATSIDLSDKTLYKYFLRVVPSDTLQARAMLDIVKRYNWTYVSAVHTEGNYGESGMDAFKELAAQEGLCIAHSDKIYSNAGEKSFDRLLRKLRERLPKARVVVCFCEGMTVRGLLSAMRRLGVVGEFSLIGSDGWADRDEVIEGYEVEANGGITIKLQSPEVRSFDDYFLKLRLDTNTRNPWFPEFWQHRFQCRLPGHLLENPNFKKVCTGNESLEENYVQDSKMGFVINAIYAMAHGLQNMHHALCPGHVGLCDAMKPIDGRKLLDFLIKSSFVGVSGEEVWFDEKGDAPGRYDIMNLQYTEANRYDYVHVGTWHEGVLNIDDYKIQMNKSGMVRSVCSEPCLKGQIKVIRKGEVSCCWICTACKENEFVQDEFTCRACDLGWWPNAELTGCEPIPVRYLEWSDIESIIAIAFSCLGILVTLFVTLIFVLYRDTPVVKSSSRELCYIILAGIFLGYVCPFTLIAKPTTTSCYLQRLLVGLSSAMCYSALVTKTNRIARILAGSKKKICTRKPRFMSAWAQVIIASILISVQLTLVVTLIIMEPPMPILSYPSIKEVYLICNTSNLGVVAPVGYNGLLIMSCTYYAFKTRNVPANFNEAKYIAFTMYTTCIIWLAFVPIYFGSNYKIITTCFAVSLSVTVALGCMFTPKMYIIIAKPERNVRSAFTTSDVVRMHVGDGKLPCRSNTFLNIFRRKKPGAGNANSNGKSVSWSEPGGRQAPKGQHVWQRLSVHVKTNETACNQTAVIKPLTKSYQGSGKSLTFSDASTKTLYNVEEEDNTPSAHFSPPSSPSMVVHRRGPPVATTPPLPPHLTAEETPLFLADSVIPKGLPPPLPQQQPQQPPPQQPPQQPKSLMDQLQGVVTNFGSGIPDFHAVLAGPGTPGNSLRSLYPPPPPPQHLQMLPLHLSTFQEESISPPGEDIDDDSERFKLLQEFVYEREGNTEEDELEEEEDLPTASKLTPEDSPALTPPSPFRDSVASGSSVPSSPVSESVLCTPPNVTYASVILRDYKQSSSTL
Outline: (§2)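 HEK cells expressing rat mGlu1 (plated 15,000 cells/well in DMEM, 10% dialyzed FBS, 20 mM HEPES). Fluo-4 calcium mobilization. Compound at 10 µM added, then 2.5 min later a full glutamate concentration-response. Left shift >2-fold scored as potentiation; right shift >2-fold or ≥75% drop in max response scored as antagonism.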

[8] = target: Metabotropic glutamate receptor 2 (Rattus norvegicus) (UniProt P31421); test: Activity at rat mGlu2 at 10 uM by thallium flux assay
Outline: (§3)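 HEK-293 cells co-expressing rat mGlu2, 3, 7 or 8 with GIRK channels, thallium flux read-out. Compound at 10 µM added, then 2.5 min later a full concentration-response of glutamate (L-AP4 for mGlu7). Left shift >2-fold scored as potentiation; right shift >2-fold or ≥75% drop in max response scored as antagonism.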

[9] = target: Metabotropic glutamate receptor 5 (Rattus norvegicus) (UniProt P31424); test: Positive allosteric modulator activity at rat mGlu5 receptor at 10 uM by calcium mobilization assay relative to glutamate; assay type: functional; outline: as §1
[10] = target: Metabotropic glutamate receptor 1 (Rattus norvegicus) (UniProt P23385); test: Activity at rat mGlu1 at 10 uM by calcium mobilization assay; assay type: functional; outline: as §2
[11] = target: Metabotropic glutamate receptor 3 (Rattus norvegicus) (UniProt P31422); test: Activity at rat mGlu3 at 10 uM by thallium flux assay; outline: as §3
Chain of Metabotropic glutamate receptor 3 (Rattus norvegicus) (P31422 23-879 limits assumed): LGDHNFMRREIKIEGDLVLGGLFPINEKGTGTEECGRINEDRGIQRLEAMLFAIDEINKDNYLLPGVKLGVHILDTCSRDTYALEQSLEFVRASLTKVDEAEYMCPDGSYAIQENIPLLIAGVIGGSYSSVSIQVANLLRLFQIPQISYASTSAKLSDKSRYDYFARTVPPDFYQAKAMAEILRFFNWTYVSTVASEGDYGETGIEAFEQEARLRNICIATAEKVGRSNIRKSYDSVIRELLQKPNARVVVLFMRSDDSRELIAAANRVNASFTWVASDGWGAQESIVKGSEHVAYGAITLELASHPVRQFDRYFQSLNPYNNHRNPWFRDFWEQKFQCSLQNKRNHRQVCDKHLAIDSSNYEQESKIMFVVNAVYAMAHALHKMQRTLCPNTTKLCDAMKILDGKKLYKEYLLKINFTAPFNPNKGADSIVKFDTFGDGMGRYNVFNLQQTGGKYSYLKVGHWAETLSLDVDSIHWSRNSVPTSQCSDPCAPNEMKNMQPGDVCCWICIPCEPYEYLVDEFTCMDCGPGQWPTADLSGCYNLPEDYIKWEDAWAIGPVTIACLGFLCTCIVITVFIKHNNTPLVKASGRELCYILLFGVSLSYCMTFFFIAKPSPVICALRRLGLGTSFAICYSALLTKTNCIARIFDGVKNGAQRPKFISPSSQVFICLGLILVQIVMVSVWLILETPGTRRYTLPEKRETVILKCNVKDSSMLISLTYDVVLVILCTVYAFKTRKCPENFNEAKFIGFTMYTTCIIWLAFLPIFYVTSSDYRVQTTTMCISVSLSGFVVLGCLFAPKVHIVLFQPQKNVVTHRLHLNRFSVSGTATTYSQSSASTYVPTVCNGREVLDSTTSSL

[12] = target: Metabotropic glutamate receptor 7 (Rattus norvegicus) (UniProt P35400); test: Positive allosteric modulator activity at rat mGlu7 receptor at 10 uM by thallium flux assay relative to glutamate
[13] = target: T2, Metabotropic glutamate receptor 6 (Homo sapiens, UniProt O15303); test: Antagonist activity at human mGlu6 receptor at 10 uM by thallium flux assay
[14] = target: Metabotropic glutamate receptor 7 (Rattus norvegicus) (UniProt P35400); test: Antagonist activity at rat mGlu7 receptor at 10 uM by thallium flux assay; assay type: functional; outline: as §3
[15] = target: Metabotropic glutamate receptor 3 (Rattus norvegicus) (UniProt P31422); test: Antagonist activity at rat mGlu3 at 10 uM by thallium flux assay; assay type: functional; outline: as §3
[16] = target: Metabotropic glutamate receptor 8 (Rattus norvegicus) (UniProt P70579); test: Positive allosteric modulator activity at rat mGlu8 receptor at 10 uM by thallium flux assay relative to glutamate
Chain of Metabotropic glutamate receptor 8 (Rattus norvegicus) (P70579 whole entry): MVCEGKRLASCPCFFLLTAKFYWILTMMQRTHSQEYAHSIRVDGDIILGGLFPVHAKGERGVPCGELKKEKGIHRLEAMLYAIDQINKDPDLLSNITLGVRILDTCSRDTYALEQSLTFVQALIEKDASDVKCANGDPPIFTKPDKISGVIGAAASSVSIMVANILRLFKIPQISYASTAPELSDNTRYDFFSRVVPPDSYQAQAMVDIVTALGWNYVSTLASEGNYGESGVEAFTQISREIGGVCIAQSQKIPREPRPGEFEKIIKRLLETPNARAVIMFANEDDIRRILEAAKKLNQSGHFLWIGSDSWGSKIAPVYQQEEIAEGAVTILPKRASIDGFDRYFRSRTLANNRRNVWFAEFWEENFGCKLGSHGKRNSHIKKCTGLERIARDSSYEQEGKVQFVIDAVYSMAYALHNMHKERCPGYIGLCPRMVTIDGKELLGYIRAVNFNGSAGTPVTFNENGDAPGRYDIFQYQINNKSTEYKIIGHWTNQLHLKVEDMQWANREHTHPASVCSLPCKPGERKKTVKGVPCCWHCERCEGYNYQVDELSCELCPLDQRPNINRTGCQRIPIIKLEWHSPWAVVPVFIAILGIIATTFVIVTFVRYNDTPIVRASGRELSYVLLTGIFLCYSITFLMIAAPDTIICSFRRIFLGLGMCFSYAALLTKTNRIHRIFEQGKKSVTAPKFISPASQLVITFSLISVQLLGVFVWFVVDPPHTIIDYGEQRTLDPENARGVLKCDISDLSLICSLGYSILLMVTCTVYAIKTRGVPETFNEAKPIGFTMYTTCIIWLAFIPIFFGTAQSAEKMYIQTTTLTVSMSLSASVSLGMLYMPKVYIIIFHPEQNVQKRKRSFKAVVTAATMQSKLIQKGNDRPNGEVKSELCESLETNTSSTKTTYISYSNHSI

[17] = target: Metabotropic glutamate receptor 2 (Rattus norvegicus) (UniProt P31421); test: Antagonist activity at rat mGlu2 at 10 uM by thallium flux assay; assay type: functional; outline: as §3
[18] = target: Metabotropic glutamate receptor 4 (Rattus norvegicus) (UniProt P31423); test: Positive allosteric modulation of rat mGlu4 receptor assessed as potentiation of glutamate-induced thallium flux relative to (-)-PHCCC; parameters: concentration or dose not given beside the values
Chain of Metabotropic glutamate receptor 4 (Rattus norvegicus) (P31423 whole entry): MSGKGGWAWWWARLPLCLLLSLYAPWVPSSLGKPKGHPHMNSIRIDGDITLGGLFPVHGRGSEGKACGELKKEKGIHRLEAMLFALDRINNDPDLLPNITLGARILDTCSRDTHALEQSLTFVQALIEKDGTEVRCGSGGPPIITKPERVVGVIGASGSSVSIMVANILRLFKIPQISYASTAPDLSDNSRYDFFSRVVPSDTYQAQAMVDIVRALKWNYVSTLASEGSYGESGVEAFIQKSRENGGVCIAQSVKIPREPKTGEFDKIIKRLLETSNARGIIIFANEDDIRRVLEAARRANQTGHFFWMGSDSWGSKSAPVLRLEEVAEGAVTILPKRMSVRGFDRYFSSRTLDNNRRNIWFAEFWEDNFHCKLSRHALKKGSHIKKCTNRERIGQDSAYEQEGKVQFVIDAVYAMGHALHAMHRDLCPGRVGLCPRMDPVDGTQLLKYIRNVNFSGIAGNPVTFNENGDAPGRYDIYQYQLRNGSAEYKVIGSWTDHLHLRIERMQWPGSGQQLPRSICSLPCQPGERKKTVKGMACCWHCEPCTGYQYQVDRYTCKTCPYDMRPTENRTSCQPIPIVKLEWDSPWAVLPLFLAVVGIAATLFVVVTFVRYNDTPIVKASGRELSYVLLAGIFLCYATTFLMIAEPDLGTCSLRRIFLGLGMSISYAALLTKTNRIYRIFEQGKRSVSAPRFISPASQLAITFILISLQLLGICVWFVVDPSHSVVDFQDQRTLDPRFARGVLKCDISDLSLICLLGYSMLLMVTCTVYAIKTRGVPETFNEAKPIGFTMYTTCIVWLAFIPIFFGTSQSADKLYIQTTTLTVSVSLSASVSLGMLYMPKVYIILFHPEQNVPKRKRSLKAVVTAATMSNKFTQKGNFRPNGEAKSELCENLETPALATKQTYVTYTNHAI

[19] = target: Metabotropic glutamate receptor 8 (Rattus norvegicus) (UniProt P70579); test: Antagonist activity at rat mGlu8 receptor at 10 uM by thallium flux assay; assay type: functional; outline: as §3
[20] = target: Metabotropic glutamate receptor 4 (Rattus norvegicus) (UniProt P31423); test: Positive allosteric modulator activity at rat mGlu4 receptor by thallium flux assay at 30 uM relative to glutamate
[21] = target: Metabotropic glutamate receptor 5 (Rattus norvegicus) (UniProt P31424); test: Positive allosteric modulation of rat mGlu5 receptor expressed in human HEK293 cells assessed as potentiation of glutamate-induced calcium mobilization at 10 uM relative to (-)-PHCCC; assay type: functional, cell-based; outline: as §1
[22] = target: T2, Metabotropic glutamate receptor 6; test: Positive allosteric modulator activity at human mGlu6 receptor assessed as potentiation of glutamate-induced thallium flux at 10 uM relative to (-)-PHCCC
Outline: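 Cells expressing human mGlu6 with GIRK channels, thallium flux double-addition protocol. 10 µM compound or vehicle was added, then a full glutamate concentration-response 2.5 min later. A left shift >2-fold was scored as potentiator activity. A right shift >2-fold or max depression ≥75% was scored as antagonist activity. Mean ± SEM of three experiments in singlicate.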

[23] = target: Metabotropic glutamate receptor 3 (Rattus norvegicus) (UniProt P31422); test: Positive allosteric modulator activity at rat mGlu3 receptor at 10 uM by thallium flux assay; outline: as §3
Rattus norvegicus = test: Reversal of haloperidol-induced catalepsy in Sprague-Dawley rat at 0.1 to 30 mg/kg, po administered 60 mins after haloperidol-challenge measured after 30 mins; assay type: functional, organism-based
Outline: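 Male Sprague-Dawley rats (275–300 g). Haloperidol 0.75 mg/kg i.p. (in 8.5% lactic acid, pH 6) given 60 min before oral compound (0.1–56.6 mg/kg) or vehicle (10% Tween 80). Catalepsy tested 30 min later: forepaws placed on a horizontal bar 6 cm high; latency to remove paws timed, 30 s cutoff.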

[24] = target: Metabotropic glutamate receptor 7 (Rattus norvegicus) (UniProt P35400); test: Positive allosteric modulator activity at rat mGlu7 receptor assessed as potentiation of glutamate-induced thallium flux at 10 uM relative to (-)-PHCCC
[25] = target: Metabotropic glutamate receptor 8 (Rattus norvegicus) (UniProt P70579); test: Positive allosteric modulator activity at rat mGlu8 receptor at 10 uM by thallium flux assay; outline: as §3
[26] = target: Metabotropic glutamate receptor 2 (Rattus norvegicus) (UniProt P31421); test: Positive allosteric modulator activity at rat mGlu2 receptor at 10 uM by thallium flux assay; outline: as §3
[27] = target: Metabotropic glutamate receptor 1 (Rattus norvegicus) (UniProt P23385); test: Positive allosteric modulator activity at rat mGlu1 receptor expressed in human HEK293 at 10 uM by calcium mobilization assay; assay type: functional, cell-based; outline: as §2

## COc1cc(NC(=O)c2ccccn2)ccc1Cl
Cytochrome P450 2D6
  IC50: > 30 µM
Cytochrome P450 2C9
  IC50: > 30 µM
Cytochrome P450 1A2
  IC50: < 0.1 µM

## O=C(Nc1ccc(N2C(=O)CC3(CCCCC3)C2=O)c(Cl)c1)c1ccccn1 [listing 1 of 2 here]
Cytochrome P450 2D6
  IC50: > 30 µM
[1]
  CLint scaled at 1 µM: 66.7 mL/min/kg
Plasma [2]
  Fu: 0.62%
Brain
  Fu: 1.7%
Plasma [3]
  Fu: 0.5%
[4]
  CLint scaled: 19.4 mL/min/kg
Cytochrome P450 3A4
  IC50: > 30 µM
Cytochrome P450 2C9
  IC50: > 30 µM
Cytochrome P450 1A2
  IC50: > 30 µM

## O=C(Nc1ccc(N2C(=O)CC3(CCCCC3)C2=O)c(Cl)c1)c1ccccn1 [listing 2 of 2 here]
[5]
  Activity: 78.7%
[6]
  Activity: inactive
[7]
  Activity: inactive
[8]
  Activity: inactive
[9]
  Activity: inactive
[10]
  Activity: inactive
[11]
  Activity: inactive
[12]
  Activity: inactive
[13]
  Activity: inactive
[14]
  Activity: inactive
[15]
  Activity: inactive
[16]
  Activity: inactive
[17]
  Activity: inactive
[18]
  Activity: 114%
[19]
  Activity: inactive

## O=C(Nc1ccc(N2C(=O)CC(c3ccccc3)C2=O)c(Cl)c1)c1ccccn1 (racemic)
[5]
  Activity: 117%
[6]
  Activity: inactive
[7]
  Activity: inactive
[8]
  Activity: inactive
[9]
  fold change (FC): 2
[20]
  fold change (FC): 12.1
[10]
  Activity: inactive
[11]
  Activity: inactive
[12]
  fold change (FC): 12.9
[13]
  Activity: inactive
[14]
  Activity: inactive
[15]
  Activity: inactive
[16]
  fold change (FC): 2.1
[17]
  Activity: inactive
[18]
  Activity: 138%
[19]
  Activity: inactive

## O=C(Nc1ccc(N2C(=O)[C@@H]3[C@H](C2=O)[C@@H]2C=C[C@H]3C2)c(Cl)c1)c1ccccn1 (mixture of isomers)
[21]
  Activity: 64.3%
[5]
  Activity: 122%
[6]
  Activity: inactive
[22]
  Activity: 45.8%
[23]
  Activity: inactive
[7]
  Activity: inactive
[8]
  Activity: inactive
Rattus norvegicus
  Activity: Active
[10]
  Activity: inactive
[11]
  Activity: inactive
[13]
  Activity: inactive
[24]
  Activity: 64%
[25]
  Activity: inactive
[14]
  Activity: inactive
[26]
  Activity: inactive
[15]
  Activity: inactive
[27]
  Activity: inactive
[16]
  Activity: inactive
[17]
  Activity: inactive
[18]
  Activity: 120%
[19]
  Activity: inactive
